Bioassay records (PubChem)
A selection: hits, their analogues and other compounds. The true share with any hit is near 0.73%.
Arbovirus inh = arbovirus infection inhibition | actives 0.37% (n = 200,000) | inhibition, % at 10 µM | arbovirus infection cell-based antiviral screen; in the data active means inhibition above about 30%
TNAP act hi DEA = activators of human TNAP at high phosphate acceptor concentration. P05186. purified TNAP, CDP-star luminescence, 1 M DEA, 30 min; hits give high values; 0 = EDTA background, 1 = DMSO-only activity. activation factor at 20 µM. 200,000 tested, under 10 active. AID 1136;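 active means activation factor at least 2 at 20 µM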
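Assay system: human TNAP; Input: enzyme diluted 1/800 final; Reagent: CDP-star luminogenic substrate at 100 µM final; Timing: 30 min, room temperature; Signal: luminescence; Evaluation: TNAP activation factor scaled between EDTA and DMSO control wells.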
PKD1 inh = PKD1 (human) kinase inhibition | Q15139 | PKD1 kinase fluorescence polarization assay | inhibition, % (concentration not given with the values) | actives 0.056% (n = 200,000); in the data active means inhibition above about 50%
Target sequence (Q15139 whole entry, looked up): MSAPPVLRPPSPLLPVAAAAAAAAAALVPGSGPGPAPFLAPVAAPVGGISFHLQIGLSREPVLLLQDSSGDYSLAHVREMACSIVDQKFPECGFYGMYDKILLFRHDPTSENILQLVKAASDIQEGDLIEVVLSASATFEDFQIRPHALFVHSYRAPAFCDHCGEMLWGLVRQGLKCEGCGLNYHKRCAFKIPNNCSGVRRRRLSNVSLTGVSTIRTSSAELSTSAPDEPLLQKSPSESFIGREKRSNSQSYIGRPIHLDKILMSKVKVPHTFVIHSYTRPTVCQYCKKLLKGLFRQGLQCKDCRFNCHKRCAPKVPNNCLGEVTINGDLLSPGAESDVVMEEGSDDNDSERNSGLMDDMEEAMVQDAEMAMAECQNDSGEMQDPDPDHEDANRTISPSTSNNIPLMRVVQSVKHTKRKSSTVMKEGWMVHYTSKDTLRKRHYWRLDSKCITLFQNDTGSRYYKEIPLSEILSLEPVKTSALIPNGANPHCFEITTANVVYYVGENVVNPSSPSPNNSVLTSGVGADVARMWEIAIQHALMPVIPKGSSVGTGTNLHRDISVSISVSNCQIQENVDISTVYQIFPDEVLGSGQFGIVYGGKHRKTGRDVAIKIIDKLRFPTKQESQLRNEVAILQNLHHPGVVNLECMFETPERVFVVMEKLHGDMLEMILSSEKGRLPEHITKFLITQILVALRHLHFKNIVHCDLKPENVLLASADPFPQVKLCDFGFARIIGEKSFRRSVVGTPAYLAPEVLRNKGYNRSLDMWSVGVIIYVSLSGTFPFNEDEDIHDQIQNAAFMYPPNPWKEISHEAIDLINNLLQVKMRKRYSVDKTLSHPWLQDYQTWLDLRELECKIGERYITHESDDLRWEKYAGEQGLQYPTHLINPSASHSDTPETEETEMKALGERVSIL
TNAP inh no acc = blocks human TNAP activity with no phosphate acceptor present; purified TNAP, CDP-star luminescence, 30 min; inhibition, % at 20 µM; actives 0.26% (n = 200,000);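 active means tissue-nonspecific alkaline phosphatase inhibition above about 50% at 20 µM in the single-dose screen, limit read from the data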;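 further: 0% = DMSO negative control and 100% = EDTA positive control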
TNAP inh hi DEA = TNAP (human) inhibition, high acceptor | purified TNAP, CDP-star luminescence, 1 M DEA | inhibition, % at 20 µM | actives 0.03% (n = 200,000);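 active means over 50% inhibition of tissue-nonspecific alkaline phosphatase at 20 µM in the single-dose screen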;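 further: plate controls were DMSO wells for no effect and EDTA-quenched wells as full inhibition for full effect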
* hit, by the source's call; / = no result shown.

SMILES	Arbovirus inh	TNAP act hi DEA	PKD1 inh	TNAP inh no acc	TNAP inh hi DEA
COc1ccc2nc(-n3c(O)c(C4=c5ccccc5=NC4=O)[nH]c3=S)sc2c1	-14	0.1	3	45	88*
COc1ccc(-c2[nH]ncc2CNCc2cc(C)n(C)n2)c(F)c1	-5	1.1	0	68*	-7
CCOc1cc(/C=C2/SC(=S)N(CC3CCCO3)C2=O)ccc1O (stereo unspecified)	3	0.5	7	33	52*
CC(=O)c1ccc(N2CCN(C(=O)c3cc(-c4cccnc4)nc4ccc(Br)cc34)CC2)cc1	32*	1.1	-6	-5	-5
CCOC(=O)c1cnc2c(-c3ccc(F)cc3)cnn2c1C(F)(F)F	62*	1	-6	-4	0
CCOc1ccc(S(=O)(=O)N2CCN(c3ccccc3)CC2)c2cccnc12	18	1	-14	1	-3
Cc1ccc(C)c(SCC(=O)Nc2cc(C)nn2-c2ccc(F)cc2)c1	1	1	3	-10	5
CCc1ccccc1NC(=O)c1ccc(CN2CCC(Cc3ccccc3)CC2)cc1	-28	1.1	-6	-6	-8
Cc1ccc(S(=O)(=O)N2CCC(=O)N(C(COCc3cccc(C(F)(F)F)c3)C(C)C)CC2)cc1 (stereo unspecified)	-27	1	-6	-4	-2
CC(C)(C)N(Cc1ccccc1)C(=O)COC(=O)Cn1cnc2ccccc2c1=O	13	1.1	3	-53	-6
Nc1[nH]nc2nc(NCc3ccccc3)c3c(c12)CCN(Cc1ccccc1)C3	49*	1	1	-5	-4
CN(C)c1ccc(/C=C(/C(=O)c2ccc(Cl)cc2Cl)n2cncn2)cc1	15	0.5	-9	48	55*
COc1cccc(/C=N/NC(=O)c2cc(-c3cccn3C)n[nH]2)c1	-2	0.9	3	94*	7
Cc1ccc2cc(C3CC(c4ccco4)=NN3S(=O)(=O)c3ccccc3)c(Cl)nc2c1 (stereo unspecified)	37*	1	-3	-5	0
O=C(C1CCN(Cc2cn[nH]c2-c2ccc(F)cc2F)CC1)N1CCOCC1	5	1.1	4	51*	-5
COc1cc(C=C2C(=O)OC(c3ccccc3)OC2=O)cc(Br)c1O (stereo unspecified)	3	1	-3	38	-4
O=C(O)c1cccc(N/N=C/C2=C(Cl)c3cc(Cl)ccc3SC2)c1	46*	0.9	-1	2	6
CN(C)c1nc(N)nc(CSc2nnnn2-c2ccc(F)cc2)n1	5	1	2	-20	-2
COc1ccc(/C=N/N=C2/NC(=O)C(CC(=O)O)S2)cc1OS(=O)(=O)c1ccccc1 (stereo unspecified)	-1	1	4	-7	-4
CCOc1ccc(-c2nc(C#N)c(NCc3ccco3)o2)cc1	-7	1	-5	-7	0
Cc1cc(C)n(-c2cc(C(=O)O)cc(C(=O)O)c2)n1	2	1.1	0	-8	-7
COc1ccc(-c2[nH]nc3oc(=O)cc(C)c23)cc1	10	0.9	-1	90*	8
COC(=O)c1ccccc1NC(=O)c1ccc(COc2cc(C)cc(C)c2)o1	22	1.1	2	-4	-5
CN(C)CCCNS(=O)(=O)c1ccc(Cl)s1	1	1.1	-6	-7	-7
CCOc1cc(C(c2c(C)[nH][nH]c2=O)c2c(C)[nH][nH]c2=O)ccc1OS(=O)(=O)c1ccc(C)cc1	0	0.5	-2	-13	52*
SMILES	Arbovirus inh	TNAP act hi DEA	PKD1 inh	TNAP inh no acc	TNAP inh hi DEA
CC(C)(C)c1ccc(C(=O)Nc2sc3c(c2C(=O)O)CCC3)cc1	32*	1	-3	-11	-2
N#CC1=C(N)Oc2n[nH]c(-c3cccs3)c2C1C1C=CCCC1 (stereo unspecified)	-13	1	-3	54*	-5
CCN(CC)CC(O)CN1C(=O)NC(C)(C)C1=O (stereo unspecified)	3	1	6	-10	-4
COc1ccc(-c2nc(SCc3ccccc3)n(S(C)(=O)=O)n2)cc1	2	1	-1	62*	1
Cc1cc(C)nc(NS(=O)(=O)c2ccc(NC(=O)CSc3nc(-c4ccccc4)c(C#N)c(=O)[nH]3)cc2)n1	7	1	-1	-9	-1
O=C(O)c1cc(C(=O)C2CCCCC2)c[nH]1	8	1	112*	-4	1
O=C(Nc1sc2c(c1C(=O)O)CCCC2)c1cccs1	48*	1.1	-8	-11	-8
CC(C)(C)c1ccc(C(=O)NC(=S)NCC2CCCO2)cc1 (stereo unspecified)	40*	1	13	14	1
O=C(CSC1=NCCN1)NC(c1ccccc1)c1ccccc1	-9	1	-9	-6	-1
Cc1nnc2c3cnn(-c4ccc(Cl)cc4)c3ncn12	/	1.1	/	67*	-5
CCC(=O)n1nc(-c2ccc(Cl)cc2)nc1N	5	1.1	-1	59*	-7
CC(C)S(=O)(=O)c1nsc2nc(=O)c(/C=C3\C=Nc4ccccc43)c(N)n12	37*	1	-12	3	3
Cc1nc(S/C(=C/c2ccc(-c3cccc(Cl)c3)o2)C(=O)O)n[nH]1	33*	0.9	6	-127	9
CC(=O)N1c2ccccc2C(C)(c2ccccc2)CC1(C)C (stereo unspecified)	-10	1	-5	-4	0
CCNc1nc(SCCOc2ccc(Cl)cc2Cl)nc(N(C)C)n1	30*	1	-3	1	5
COc1ccc(-c2cc(C(=O)O)nc3ccc4ccccc4c23)cc1OC	1	1.1	0	-20	-7
CCNc1nc(NC(C)C)nc(ON=C(C)C)n1	-16	1	-7	-13	-4
O=C1CC(NC(=O)C(F)(F)F)=NN1c1ccccc1	-27	1.1	-5	-18	-7
O=C(O)CCN1C(=O)/C(=C/c2ccc(-c3nc4ccccc4s3)o2)SC1=S	42*	0.8	-12	28	20
CCOc1cccc(C(=O)Nc2ccccc2N2CCN(C(=O)C(C)C)CC2)c1	35*	1	-29	0	-2
Cc1ccc(S(=O)(=O)NNC(=O)C(O)(c2ccccc2C)c2ccccc2C)cc1	12	1	13	-21	0
O=C(c1ccc(COc2ccccc2Br)o1)N1N=C(C(F)F)CC1(O)C(F)F (stereo unspecified)	2	1	-9	-7	0
CO/N=C\CC(=O)Nc1ccc(Cl)cc1Cl	-12	1	6	7	2
Fc1ccc2c(c1)/C(=N/Nc1ccccn1)CCS2	1	1.1	-3	-13	-6
COc1ccccc1-c1nnc(Nc2nc3c(OC)cccc3s2)o1	-20	1	0	-35	0
CSc1nc(-c2ccccc2)nn1C(=O)c1ccccc1	-1	1	-1	56*	0
COc1cc(C(=O)Nc2cc(-c3ccccc3)[nH]n2)cc(OC)c1OC	-14	1.1	/	63*	-6
